{
  "source": "ChEMBL document CHEMBL3352721",
  "about": "“Identification, optimization, and pharmacology of acylurea GHS-R1a inverse agonists” (J Med Chem, 2014)",
  "key": {"MDR1 [1]": {"tested_on": "MDR1", "assay": "Apparent permeability in MDCK cells expressing MDR1 at 10 uM assessed as apical to basolateral side transport", "format": "ADME, cell-based, Canis lupus familiaris", "conditions": "dog", "summary_of_the_method": "(§1)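 MDCK-MDR1 monolayers incubated with compound at 10 µM; permeability measured in both A→B and B→A directions, giving Papp A-B (x10^6 cm/s) and the efflux ratio.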"}, "[2]": {"assay": "Volume of distribution at steady state in beagle dog at 1 mg/kg, iv", "format": "ADME, organism-based, Canis lupus familiaris", "parameters": "dose 1 mg/kg, route intravenous", "conditions": "in vivo, read-out: Vdss", "summary_of_the_method": "(§2)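 Male HW rats, beagle dogs or CD-1 mice received an IV bolus in 5% DMSO/95% hydroxypropyl-β-cyclodextrin (30% w/v). EDTA plasma was sampled over 24 h and assayed by LC/MS/MS after acetonitrile protein precipitation. CL and Vss were obtained by non-compartmental analysis.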"}, "[3]": {"assay": "Cmax in beagle dog at 1 mg/kg, po", "format": "ADME, organism-based, Canis lupus familiaris", "parameters": "dose 1 mg/kg, route oral", "conditions": "in vivo", "summary_of_the_method": "(§3)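 Oral gavage in male HW rats, beagle dogs or CD-1 mice, vehicle Pluronic F127 in water. EDTA plasma was collected over 24 h and quantified by LC/MS/MS after acetonitrile precipitation. Cmax and bioavailability were obtained by non-compartmental analysis against IV data.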"}, "[4]": {"target": "Growth hormone secretagogue receptor type 1 (Homo sapiens, UniProt Q92847)", "sequence (Q92847 whole entry)": "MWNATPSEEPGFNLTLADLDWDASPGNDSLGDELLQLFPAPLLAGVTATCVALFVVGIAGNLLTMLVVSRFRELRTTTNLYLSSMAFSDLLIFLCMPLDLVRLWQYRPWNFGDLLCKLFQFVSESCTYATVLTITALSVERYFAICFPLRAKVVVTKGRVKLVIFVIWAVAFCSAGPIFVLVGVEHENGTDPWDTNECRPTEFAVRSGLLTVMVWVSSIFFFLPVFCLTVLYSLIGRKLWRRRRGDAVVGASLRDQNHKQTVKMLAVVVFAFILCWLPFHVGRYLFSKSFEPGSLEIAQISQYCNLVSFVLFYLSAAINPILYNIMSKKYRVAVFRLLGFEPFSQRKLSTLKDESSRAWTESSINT", "assay": "Displacement of [125I]human ghrelin from human GHS-R1a expressed in HEK cell membranes after 60 mins by gamma counting method", "parameters": "species or system HEK293"}, "[5]": {"assay": "Volume of distribution at steady state in Han-Wistar rat at 2 mg/kg, iv", "format": "ADME, organism-based", "parameters": "dose 2 mg/kg, route intravenous", "conditions": "in vivo, read-out: Vdss", "summary_of_the_method": "as §2"}, "[6]": {"assay": "Unbound fraction in CD1 mouse plasma", "format": "ADME, cell-free"}, "[7]": {"assay": "Ratio of plasma concentration in C57Bl6j mouse free feeding model at 30 mg/kg, po after 6 hrs to IC50 for mouse GHS-R1a expressed in HEK cell membranes", "format": "ADME, organism-based, HEK293", "parameters": "dose 30 mg/kg, route oral", "conditions": "in vivo", "summary_of_the_method": "(§4)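 Male mice were kept on a reversed light cycle and given a 1% Pluronic F127 suspension orally (10 mL/kg) about 1 h before dark. Plasma exposure was corrected for mouse plasma protein binding and divided by mouse GHS-R1a binding IC50. Binding was 20 pM [125I]ghrelin displacement on HEK membranes, 60 min rt, pH 7.4, read by gamma counting.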"}, "[8]": {"assay": "Displacement of [125I]human ghrelin from mouse GHS-R1a expressed in HEK cell membranes after 60 mins by gamma counting method", "conditions": "hek293", "summary_of_the_method": "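HEK cell membranes stably overexpressing mouse or rat GHS-R1a (4 µg/well) incubated 60 min at rt with 20 pM [125I]human ghrelin and competing compound. Buffer: 50 mM Tris-HCl, 5 mM MgCl2, 0.01% BSA, pH 7.4, plus 10 µM methyl arachidonyl fluorophosphonate. Stopped by filtration over PEI-soaked GF/C filters with ice-cold washes, then gamma counting. IC50 is the mean of ≥2 independent determinations.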"}, "[9]": {"assay": "Ratio of plasma concentration in C57Bl6j mouse free feeding model at 30 mg/kg, po after 1 hr to IC50 for mouse GHS-R1a expressed in HEK cell membranes", "format": "ADME, organism-based, HEK293", "parameters": "dose 30 mg/kg, route oral", "conditions": "in vivo", "summary_of_the_method": "as §4"}, "Mus musculus [10]": {"tested_on": "Mus musculus", "assay": "Increase in food intake in po dosed C57Bl6j mouse free feeding model measured over 24 hrs period", "format": "functional", "summary_of_the_method": "(§5)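 Male mice (C57Bl6j, GHSr1-/- or wild-type littermates) were acclimatized 3 weeks to reversed light-dark, then individually housed 7 days and grouped (n=10-12) by baseline intake and body weight. Suspensions in 1% Pluronic F127 or vehicle were gavaged at 10 mL/kg about 1 h before dark onset. Pre-weighed food was reweighed at 2, 4, 6 and 24 h.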"}, "[11]": {"assay": "Unbound fraction in beagle dog plasma", "format": "ADME, cell-free, Canis lupus familiaris"}, "[12]": {"assay": "Oral bioavailability in Han-Wistar rat at 2 mg/kg", "format": "ADME, organism-based", "conditions": "Han-Wistar, in vivo", "summary_of_the_method": "as §3"}, "[13]": {"assay": "Clearance in Han-Wistar rat at 2 mg/kg, iv", "format": "ADME, organism-based", "parameters": "dose 2 mg/kg, route intravenous", "conditions": "in vivo", "summary_of_the_method": "as §2"}, "[14]": {"assay": "Volume of distribution at steady state in CD1 mouse at 2 mg/kg, iv", "format": "ADME, organism-based", "parameters": "dose 2 mg/kg, route intravenous", "conditions": "in vivo, read-out: Vdss", "summary_of_the_method": "as §2"}, "[15]": {"assay": "Cmax in Han-Wistar rat at 2 mg/kg, po", "format": "ADME, organism-based", "parameters": "dose 2 mg/kg, route oral", "conditions": "in vivo", "summary_of_the_method": "as §3"}, "[16]": {"assay": "Unbound fraction in Han-Wistar rat plasma", "format": "ADME, cell-free"}, "[17]": {"assay": "Aqueous solubility at pH 7.4 under thermodynamic conditions", "format": "physicochemical", "conditions": "buffer, read-out: Therm_solubility", "summary_of_the_method": "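Thermodynamic solubility measured from solid samples in aqueous medium at pH 7.4.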"}, "[18]": {"assay": "Lipophilicity, logD of the compound", "format": "physicochemical", "conditions": "octanol/water"}, "[19]": {"assay": "Clearance in beagle dog at 1 mg/kg, iv", "format": "ADME, organism-based, Canis lupus familiaris", "parameters": "dose 1 mg/kg, route intravenous", "conditions": "in vivo", "summary_of_the_method": "as §2"}, "[20]": {"assay": "Oral bioavailability in CD1 mouse at 5 mg/kg", "format": "ADME, organism-based", "conditions": "in vivo", "summary_of_the_method": "as §3"}, "[21]": {"assay": "Oral bioavailability in beagle dog at 1 mg/kg", "format": "ADME, organism-based, Canis lupus familiaris", "conditions": "in vivo", "summary_of_the_method": "as §3"}, "[22]": {"assay": "Cmax in CD1 mouse at 5 mg/kg, po", "format": "ADME, organism-based", "parameters": "dose 5 mg/kg, route oral", "conditions": "in vivo", "summary_of_the_method": "as §3"}, "[23]": {"assay": "Clearance in CD1 mouse at 2 mg/kg, iv", "format": "ADME, organism-based", "parameters": "dose 2 mg/kg, route intravenous", "conditions": "in vivo", "summary_of_the_method": "as §2"}, "MDR1 [24]": {"tested_on": "MDR1", "assay": "Efflux ratio in MDCK cells expressing MDR1 at 10 uM", "format": "ADME, cell-based, Canis lupus familiaris", "conditions": "dog", "summary_of_the_method": "as §1"}, "[25]": {"target": "Growth hormone secretagogue receptor type 1 (Rattus norvegicus) (UniProt O08725)", "sequence (O08725 whole entry, looked up)": "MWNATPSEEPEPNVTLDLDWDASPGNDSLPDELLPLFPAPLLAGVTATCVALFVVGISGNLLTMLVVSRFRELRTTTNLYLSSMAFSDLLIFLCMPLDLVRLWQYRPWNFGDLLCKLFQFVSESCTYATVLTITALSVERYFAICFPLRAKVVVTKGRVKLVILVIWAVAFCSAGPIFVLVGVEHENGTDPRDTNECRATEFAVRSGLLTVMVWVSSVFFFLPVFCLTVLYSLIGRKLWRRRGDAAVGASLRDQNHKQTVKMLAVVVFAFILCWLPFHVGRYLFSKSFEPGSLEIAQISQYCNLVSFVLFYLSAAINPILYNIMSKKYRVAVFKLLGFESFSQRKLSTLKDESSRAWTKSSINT", "assay": "Displacement of [125I]human ghrelin from rat GHS-R1a expressed in HEK cell membranes after 60 mins by gamma counting method", "conditions": "hek293"}, "[26]": {"assay": "Ratio of plasma concentration in C57Bl6j mouse free feeding model at 30 mg/kg, po after 2 hrs to IC50 for mouse GHS-R1a expressed in HEK cell membranes", "format": "ADME, organism-based, HEK293", "parameters": "dose 30 mg/kg, route oral", "conditions": "in vivo", "summary_of_the_method": "as §4"}, "Mus musculus [27]": {"tested_on": "Mus musculus", "assay": "Increase in food intake in po dosed C57Bl6j mouse free feeding model measured in 2 hrs intervals", "format": "functional, organism-based", "summary_of_the_method": "as §5"}, "[28]": {"assay": "Ratio of free drug level in homogenized brain to plasma in CD1 mouse measured 6 hrs after oral dosing by LC-MS/MS method", "format": "ADME", "summary_of_the_method": "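CD-1 mice dosed PO in 1% Pluronic F127. Drug was measured in homogenized brain and in plasma 6 h after dosing and expressed as a brain:plasma ratio. The free ratio used free fraction measured in mouse plasma and rat brain (brain slice or brain homogenate).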"}, "[29]": {"assay": "Cmax in CD1 mouse at 2 mg/kg, po by LC-MS/MS method", "format": "ADME, organism-based", "parameters": "dose 2 mg/kg, route oral", "conditions": "in vivo", "summary_of_the_method": "as §3"}, "[30]": {"assay": "Ratio of drug level in homogenized brain to plasma in CD1 mouse at 2.7 mg/kg, po measured after 6 hrs by LC-MS/MS method", "format": "ADME, organism-based", "parameters": "dose 2.7 mg/kg, route oral", "conditions": "read-out: BPR", "summary_of_the_method": "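Brain homogenate and plasma drug levels were taken 6 h after oral dosing, and their ratio was reported. Plasma was assayed by LC/MS/MS after acetonitrile protein precipitation.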"}},
  "note": "The source made the active and inactive calls. No cut-off for these calls is given here.",
  "data": [
    {"smiles": "CN1CCN(CCCS(=O)(=O)c2ccc3nc(NC(=O)NC(=O)c4ccccc4Cl)sc3c2)CC1", "values": [
      {"measurement": "Papp A→B at 10 µM", "setting": "MDR1 [1]", "result": 7.1, "unit": "×10⁻⁶ cm/s"},
      {"measurement": "Vd", "setting": "[2]", "result": 4, "unit": "L/kg"},
      {"measurement": "Cmax", "setting": "[3]", "result": 200, "unit": "nM"},
      {"measurement": "IC50", "setting": "[4]", "result": 1.3, "unit": "nM"},
      {"measurement": "Vd", "setting": "[5]", "result": 4.9, "unit": "L/kg"},
      {"measurement": "fraction unbound", "setting": "[6]", "result": 0.13},
      {"measurement": "Ratio", "setting": "[7]", "result": 20},
      {"measurement": "IC50", "setting": "[8]", "result": 4.9, "unit": "nM"},
      {"measurement": "Ratio", "setting": "[9]", "result": 310},
      {"measurement": "Activity", "setting": "Mus musculus [10]", "result": 19, "unit": "%"},
      {"measurement": "fraction unbound", "setting": "[11]", "result": 0.096},
      {"measurement": "bioavailability", "setting": "[12]", "result": 125, "unit": "%"},
      {"measurement": "clearance", "setting": "[13]", "result": 24, "unit": "mL/min/kg"},
      {"measurement": "Vd", "setting": "[14]", "result": 4.5, "unit": "L/kg"},
      {"measurement": "Cmax", "setting": "[15]", "result": 340, "unit": "nM"},
      {"measurement": "fraction unbound", "setting": "[16]", "result": 0.08},
      {"measurement": "solubility thermodynamic", "setting": "[17]", "result": 280, "unit": "µM"},
      {"measurement": "logD", "setting": "[18]", "result": 1.8},
      {"measurement": "clearance", "setting": "[19]", "result": 8.1, "unit": "mL/min/kg"},
      {"measurement": "bioavailability", "setting": "[20]", "result": 40, "unit": "%"},
      {"measurement": "bioavailability", "setting": "[21]", "result": 51, "unit": "%"},
      {"measurement": "Cmax", "setting": "[22]", "result": 710, "unit": "nM"},
      {"measurement": "clearance", "setting": "[23]", "result": 35, "unit": "mL/min/kg"},
      {"measurement": "efflux ratio at 10 µM", "setting": "MDR1 [24]", "result": 4.2},
      {"measurement": "IC50", "setting": "[25]", "result": 3.6, "unit": "nM"},
      {"measurement": "Ratio", "setting": "[26]", "result": 220},
      {"measurement": "Activity", "setting": "Mus musculus [27]", "result": "Active"}
    ]},
    {"smiles": "CN1CCC(S(=O)(=O)c2ccc3nc(NC(=O)NC(=O)c4cc5c(cc4Cl)CCN5C)sc3c2)CC1", "values": [
      {"measurement": "Papp A→B at 10 µM", "setting": "MDR1 [1]", "result": 5.1, "unit": "×10⁻⁶ cm/s"},
      {"measurement": "IC50", "setting": "[4]", "result": 7.2, "unit": "nM"},
      {"measurement": "Kp uu at 6 h", "setting": "[28]", "result": 0.072},
      {"measurement": "Cmax", "setting": "[29]", "result": 3000, "unit": "nM"},
      {"measurement": "Kp at 6 h", "setting": "[30]", "result": 0.15},
      {"measurement": "logD", "setting": "[18]", "result": 2.8},
      {"measurement": "efflux ratio at 10 µM", "setting": "MDR1 [24]", "result": 1.2}
    ]}
  ]
}
